Among the data in ChEMBL document CHEMBL5030505, “Assessment of NR4A Ligands That Directly Bind and Modulate the Orphan Nuclear Receptor Nurr1” (J Med Chem, 2020) are Activity values, retold here.

What all share (type): cell-based
Data set [1] deals with Nuclear receptor subfamily 4 group A member 2 (Homo sapiens) (UniProt P43354). Nature of the data set: Modulation of full length human Nurr1 expressed in SK-N-BE(2) cells co-transfected with luciferase reporter plasmid harboring NurRE response element assessed as increase in luciferase activity at 1.95 to 125 uM incubated for 18 hrs by luciferase reporter gene assay. To be noted: SKNBE2, filed as modulator, dose 1.95-125 µM. Summed up:
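Transfection of SK-N-BE(2)-C cells (1:1 EMEM/F12, 10% FBS, 37°C, 5% CO2) used full-length Nurr1 alone (2 μg, no RXRα) with 3xNBRE- or 3xNurRE-luciferase reporter (6 μg) for 18 h. Cells were replated at 10,000/well for 4 h, then exposed to ligand or vehicle in quadruplicate for 18 h. Luminescence was expressed as fold over vehicle, as mean ± s.e.m. (n=4) from 2 independent experiments, one-way ANOVA against vehicle.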

Another data set has as its system HEK293T. Description: Modulation of Gal4-fused VP16 expressed in HEK293T cells co-transfected with UAS repoter gene assessed as decrease in luciferase activity at 5 to 100 uM incubated for 18 hrs by luciferase reporter gene assay. To be noted: Human alphaherpesvirus 2, filed as modulator, dose 5-100 µM. In outline:
(§1)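 Cells in 10-cm dishes were transfected with Gal4-VP16 expression plasmid (2 μg) plus 5xUAS-luciferase reporter (2 μg) for 18 h. They were replated at 10,000 cells/well for 4 h, then given ligand or vehicle (water, ethanol or DMSO) in quadruplicate for 18 h. Luciferase was read with Britelite Plus. Fold change is versus vehicle-treated cells, with one-way ANOVA versus vehicle.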
On the technique in general: Reporter assays use an easily measured gene product as a stand-in for the process of interest.

In data set [2] the test system is SKNBE2. Nature of the data set: Modulation of Gal4-fused VP16 expressed in SKNBE2 cells co-transfected with UAS repoter gene assessed as decrease in luciferase activity at 5 to 100 uM incubated for 18 hrs by luciferase reporter gene assay. To be noted: Human alphaherpesvirus 2, filed as modulator, dose 5-100 µM. Summed up:
as §1

For a further data set, the system named is PC-12. Nature of the data set: Cytotoxicity against rat PC-12 cells assessed as reduction in cell viability at 5 to 100 uM incubated for 18 hrs by Cell titer-glo assay. To be noted: pc-12, 18 h, dose 5-100 µM. In outline: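 Cells seeded at 1.5 million per 10-cm dish. Next day they were replated at 10,000 cells/well and rested 4 h. Ligand or vehicle (water, ethanol or DMSO, by ligand) was added in dose-response format in quadruplicate. After 18 h, viability was read by CellTiter-Glo luminescence. Data are mean ± s.e.m., generally representative of 2 independent experiments. One-way ANOVA versus vehicle.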
(ATP-based viability assays read luminescence as a measure of living cells.)

Data set [3] addresses Nuclear receptor subfamily 4 group A member 2 (Homo sapiens) (UniProt P43354). Nature of the data set: Modulation of full length human Nurr1 expressed in HEK293T cells co-transfected with luciferase reporter plasmid harboring NBRE response element assessed as decrease in luciferase activity at 1.56 to 6.25 uM incubated for 18 by luciferase reporter gene assay. The conditions noted are these: filed as modulator, dose 1.56-6.25 µM, time 18.0 hrs. Summed up: (§2)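 Cells transfected (Lipofectamine 2000, 18 h) with full-length Nurr1 expression plasmid (2 μg) and 3xNBRE- or 3xNurRE-luciferase reporter (6 μg), no internal control normalisation; replated 10,000 cells/well, 4 h; ligand or vehicle in quadruplicate for 18 h; Britelite Plus luminescence as fold change over vehicle. Mean ± s.e.m. (n=4); one-way ANOVA versus vehicle.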

For data set [4] the target is unchanged. Description: Modulation of full length human Nurr1 expressed in PC12 cells co-transfected with RXRalpha and luciferase reporter plasmid harboring NurRE response element assessed as decrease in luciferase activity at 1.56 to 6.25 uM incubated for 18 by luciferase reporter gene assay. To be noted: PC-12, filed as modulator, dose 1.56-6.25 µM, time 18.0 hrs.

The target is the same in data set [5]. Nature of the data set: Modulation of full length human Nurr1 expressed in PC12 cells co-transfected with luciferase reporter plasmid harboring NBRE response element assessed as increase in luciferase activity at 1.56 to 6.25 uM incubated for 18 by luciferase reporter gene assay. To be noted: PC-12, filed as modulator, dose 1.56-6.25 µM, time 18.0 hrs. In outline:
as §2

The target is the same in data set [6]. Nature of the data set: Modulation of full length human Nurr1 expressed in HEK293T cells co-transfected with RXRalpha and luciferase reporter plasmid harboring NurRE response element assessed as increase in luciferase activity at 1.56 to 6.25 uM incubated for 18 by luciferase reporter gene assay. To be noted: filed as modulator, dose 1.56-6.25 µM, time 18.0 hrs.

For data set [7] the target is unchanged. Description: Modulation of full length human Nurr1 expressed in SKNBE(2) cells co-transfected with RXRalpha and luciferase reporter plasmid harboring NBRE response element assessed as decrease in luciferase activity at 1.56 to 6.25 uM incubated for 18 by luciferase reporter gene assay. To be noted: SKNBE2, filed as modulator, dose 1.56-6.25 µM, time 18.0 hrs.

The target is the same in data set [8]. Description: Modulation of full length human Nurr1 expressed in SKNBE(2) cells co-transfected with RXRalpha and luciferase reporter plasmid harboring NurRE response element assessed as increase in luciferase activity at 1.56 to 6.25 uM incubated for 18 by luciferase reporter gene assay. The conditions noted are these: SKNBE2, filed as modulator, dose 1.56-6.25 µM, time 18.0 hrs.

For data set [9] the target is unchanged. Description: Modulation of full length human Nurr1 expressed in HEK293T cells co-transfected with RXRalpha and luciferase reporter plasmid harboring NBRE response element assessed as increase in luciferase activity at 1.56 to 6.25 uM incubated for 18 by luciferase reporter gene assay. To be noted: filed as modulator, dose 1.56-6.25 µM, time 18.0 hrs.
The target is the same in data set [10]. Nature of the data set: Modulation of full length human Nurr1 expressed in SKNBE(2) cells co-transfected with luciferase reporter plasmid harboring NurRE response element assessed as increase in luciferase activity at 1.56 to 6.25 uM incubated for 18 by luciferase reporter gene assay. The conditions noted are these: SKNBE2, filed as modulator, dose 1.56-6.25 µM, time 18.0 hrs. Summed up: as §2

Data set [11] relates to SKNBE2. Description: Modulation of Gal4-fused VP16 expressed in SKNBE(2) cells co-transfected with UAS repoter gene assessed as decrease in luciferase activity at 1.56 to 6.25 uM incubated for 18 hrs by luciferase reporter gene assay. The conditions noted are these: Human alphaherpesvirus 2, filed as modulator, dose 1.56-6.25 µM. In outline:
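Constitutive control: cells transfected (Lipofectamine 2000) with Gal4-VP16 expression plasmid (2 μg) plus 5xUAS-luciferase reporter (2 μg), 18 h; replated 10,000 cells/well, 4 h; ligand or vehicle in quadruplicate for 18 h; luciferase read by Britelite Plus; signal as fold change over vehicle-treated cells. Mean ± s.e.m. (n=4); one-way ANOVA versus vehicle.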

For the next data set, the system named is HEK-293T. Nature of the data set: Cytotoxicity against human HEK293T cells assessed as reduction in cell viability at 1.56 to 6.25 microM incubated for 18 hrs by Cell titer-glo assay. To be noted: dose 1.56-6.25 µM. In outline: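 Cells seeded 1.5 million per 10-cm dish; next day replated at 10,000 cells/well in 384-well format, 4 h, then ligand or vehicle (water, ethanol or DMSO by ligand) added in quadruplicate for 18 h; viability read by CellTiter-Glo luminescence. Mean ± s.e.m. (n=4), generally 2 independent experiments; one-way ANOVA versus vehicle.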

For data set [12], the target named is Nuclear receptor subfamily 4 group A member 2 (Homo sapiens) (UniProt P43354). Description: Modulation of full length human Nurr1 expressed in HEK293T cells co-transfected with RXRalpha and luciferase reporter plasmid harboring NurRE response element assessed as decrease in luciferase activity at 1.56 to 6.25 uM incubated for 18 by luciferase reporter gene assay. To be noted: filed as modulator, dose 1.56-6.25 µM, time 18.0 hrs.

Data set [13] has the same target. Description: Modulation of full length human Nurr1 expressed in HEK293T cells co-transfected with luciferase reporter plasmid harboring NurRE response element assessed as increase in luciferase activity at 1.56 to 6.25 uM incubated for 18 by luciferase reporter gene assay. The conditions noted are these: filed as modulator, dose 1.56-6.25 µM, time 18.0 hrs. Summed up: as §2

Active and inactive are the calls of the source. The rule behind the calls is not given here.

Chain of Nuclear receptor subfamily 4 group A member 2 (Homo sapiens) (P43354 whole entry): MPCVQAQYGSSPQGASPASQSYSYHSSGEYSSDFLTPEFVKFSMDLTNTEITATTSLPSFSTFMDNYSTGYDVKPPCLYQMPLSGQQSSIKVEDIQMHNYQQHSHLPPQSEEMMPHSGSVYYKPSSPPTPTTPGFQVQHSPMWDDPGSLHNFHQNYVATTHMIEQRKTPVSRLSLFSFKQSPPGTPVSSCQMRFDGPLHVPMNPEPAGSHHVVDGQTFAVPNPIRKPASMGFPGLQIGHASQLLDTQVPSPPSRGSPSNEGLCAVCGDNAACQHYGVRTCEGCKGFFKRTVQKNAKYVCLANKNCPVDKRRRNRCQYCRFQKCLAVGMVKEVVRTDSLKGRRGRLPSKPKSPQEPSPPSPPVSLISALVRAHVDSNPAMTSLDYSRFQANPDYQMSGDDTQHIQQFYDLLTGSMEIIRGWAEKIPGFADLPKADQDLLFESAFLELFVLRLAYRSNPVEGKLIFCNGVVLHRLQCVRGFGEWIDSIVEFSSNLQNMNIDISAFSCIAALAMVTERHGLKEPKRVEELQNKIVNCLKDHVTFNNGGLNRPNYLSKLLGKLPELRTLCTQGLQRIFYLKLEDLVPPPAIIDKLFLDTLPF

On to `CCN(CC)CCCC(C)Nc1ccnc2cc(Cl)ccc12` (configuration not stated) [CHLOROQUINE], for which the outcome in data set [1] was Active.

For `CCCCCCCC(=O)c1c(O)cc(O)cc1CC(=O)OCC` [CYTOSPORONE B], the outcome in the data set on HEK293T and in the data set with SKNBE2 [2] was Active. In the data set with PC-12, the Activity result is recorded as “Toxic”.

In the case of `CC1=C(O)C(=O)C=C2C1=CC=C1[C@@]2(C)CC[C@@]2(C)[C@@H]3C[C@](C)(C(=O)O)CC[C@]3(C)CC[C@]12C` [CELASTROL], the result in [3], in data set [4], in data set [5], in data set [6], in data set [7] and in data set [8] was Active. Moreover, the result (in [9]; in [10]; in the data set with SKNBE2 [11]; in data set [12]; in data set [13]) was Active. In addition, the Activity result with HEK-293T is “Toxic”.

`CCN(CC)Cc1cc(Nc2ccnc3cc(Cl)ccc23)ccc1O` [AMODIAQUINE]: in data set [1], the result was Active.
